Measured values as given in ChEMBL document CHEMBL1150054, “Studies on the synthesis of sesquiterpene lactones, 14. Syntheses of (-)-arbusclin D and (+)-4-EPI-arbusclin D: the stereochemical assignment of arbusclin D” (1992).
Calls of active or inactive are those of the source. The calls are words filed in the database; no cut-off is given here.

Key:
Brassica juncea [1] = test: Growth regulatory activity in Brassica juncea assessed as complete inhibition of stem growth at 1000 ppm after 10 days; format: functional, organism-based
Brassica juncea [2] = test: Growth regulatory activity in Brassica juncea assessed as complete inhibition of root growth at 1000 ppm after 10 days; format: functional, organism-based
Echinochloa frumentacea [3] = test: Growth regulatory activity in Echinochloa frumentacea assessed as inhibition of stem growth at 250 ppm after 10 days; format: functional, organism-based
Brassica juncea [4] = test: Growth regulatory activity in Brassica juncea assessed as complete inhibition of root growth at 250 ppm after 10 days; format: functional, organism-based
Echinochloa frumentacea [5] = test: Growth regulatory activity in Echinochloa frumentacea assessed as complete inhibition of root growth at 1000 ppm after 10 days; format: functional, organism-based
Brassica juncea [6] = test: Growth regulatory activity in Brassica juncea assessed as complete inhibition of root growth at 500 ppm after 10 days; format: functional, organism-based
Cucumis sativus [7] = test: Growth regulatory activity in Cucumis sativus assessed as inhibition of stem growth at 250 ppm after 10 days; format: functional, organism-based
P388 [8] = test: Growth inhibition of mouse P388 cells at 10 ug/mL after 48 hrs relative to control; format: functional; conditions: P388, 48 h, read-out: GI
Method in brief: (§1)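 P-388 murine lymphocytic leukemia cells incubated with compound 48 h at 37° under humidified 5% CO2; cells counted by Coulter counter. Inhibitory ratio (%) = (1 − (T − C0)/(C − C0)) × 100, where T is the count with compound, C the count without compound and C0 the count at culture start.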

P388 [9] = test: Growth inhibition of mouse P388 cells at 0.1 ug/mL after 48 hrs relative to control; format: functional; conditions: P388, 48 h, read-out: GI; method in brief: as §1
Cucumis sativus [10] = test: Growth regulatory activity in Cucumis sativus assessed as inhibition of stem growth at 100 ppm after 10 days; format: functional, organism-based
Brassica juncea [11] = test: Growth regulatory activity in Brassica juncea assessed as inhibition of stem growth at 250 ppm after 10 days; format: functional, organism-based
Cucumis sativus [12] = test: Growth regulatory activity in Cucumis sativus assessed as complete inhibition of root growth at 500 ppm after 10 days; format: functional, organism-based
P388 [13] = test: Growth inhibition of mouse P388 cells at 1 ug/mL after 48 hrs relative to control; format: functional; conditions: P388, 48 h, read-out: GI; method in brief: as §1
Cucumis sativus [14] = test: Growth regulatory activity in Cucumis sativus assessed as complete inhibition of stem growth at 1000 ppm after 10 days; format: functional, organism-based
Echinochloa frumentacea [15] = test: Growth regulatory activity in Echinochloa frumentacea assessed as complete inhibition of stem growth at 1000 ppm after 10 days; format: functional, organism-based
Cucumis sativus [16] = test: Growth regulatory activity in Cucumis sativus assessed as complete inhibition of root growth at 1000 ppm after 10 days; format: functional, organism-based
Brassica juncea [17] = test: Growth regulatory activity in Brassica juncea assessed as complete inhibition of stem growth at 500 ppm after 10 days; format: functional, organism-based
Cucumis sativus [18] = test: Growth regulatory activity in Cucumis sativus assessed as inhibition of root growth at 500 ppm after 10 days; format: functional, organism-based
Echinochloa frumentacea [19] = test: Growth regulatory activity in Echinochloa frumentacea assessed as complete inhibition of stem growth at 500 ppm after 10 days; format: functional, organism-based
Cucumis sativus [20] = test: Growth regulatory activity in Cucumis sativus assessed as complete inhibition of stem growth at 500 ppm after 10 days; format: functional, organism-based
Echinochloa frumentacea [21] = test: Growth regulatory activity in Echinochloa frumentacea assessed as complete inhibition of root growth at 500 ppm after 10 days; format: functional, organism-based
Cucumis sativus [22] = test: Growth regulatory activity in Cucumis sativus assessed as inhibition of root growth at 100 ppm after 10 days; format: functional, organism-based
Cucumis sativus [23] = test: Growth regulatory activity in Cucumis sativus assessed as inhibition of root growth at 250 ppm after 10 days; format: functional, organism-based
P388 [24] = test: Growth inhibition of mouse P388 cells at 0.01 ug/mL after 48 hrs relative to control; format: functional; conditions: P388, 48 h, read-out: GI; method in brief: as §1
Brassica juncea [25] = test: Growth regulatory activity in Brassica juncea assessed as inhibition of root growth at 250 ppm after 10 days; format: functional, organism-based
Brassica juncea [26] = test: Growth regulatory activity in Brassica juncea assessed as inhibition of stem growth at 500 ppm after 10 days; format: functional, organism-based
Echinochloa frumentacea [27] = test: Growth regulatory activity in Echinochloa frumentacea assessed as inhibition of stem growth at 500 ppm after 10 days; format: functional, organism-based
Cucumis sativus [28] = test: Growth regulatory activity in Cucumis sativus assessed as complete inhibition of root growth at 250 ppm after 10 days; format: functional, organism-based
Echinochloa frumentacea [29] = test: Growth regulatory activity in Echinochloa frumentacea assessed as complete inhibition of root growth at 250 ppm after 10 days; format: functional, organism-based
Cucumis sativus [30] = test: Growth regulatory activity in Cucumis sativus assessed as complete inhibition of root growth at 100 ppm after 10 days; format: functional, organism-based
Echinochloa frumentacea [31] = test: Growth regulatory activity in Echinochloa frumentacea assessed as inhibition of root growth at 1000 ppm after 10 days; format: functional, organism-based
Brassica juncea [32] = test: Growth regulatory activity in Brassica juncea assessed as inhibition of root growth at 1000 ppm after 10 days; format: functional, organism-based
Echinochloa frumentacea [33] = test: Growth regulatory activity in Echinochloa frumentacea assessed as inhibition of stem growth at 1000 ppm after 10 days; format: functional, organism-based
Echinochloa frumentacea [34] = test: Growth regulatory activity in Echinochloa frumentacea assessed as inhibition of root growth at 500 ppm after 10 days; format: functional, organism-based
Brassica juncea [35] = test: Growth regulatory activity in Brassica juncea assessed as inhibition of root growth at 500 ppm after 10 days; format: functional, organism-based
Cucumis sativus [36] = test: Growth regulatory activity in Cucumis sativus assessed as complete inhibition of stem growth at 250 ppm after 10 days; format: functional, organism-based

Row | SMILES | Activity (Brassica juncea [1]) | Activity (Brassica juncea [2]) | Activity (Echinochloa frumentacea [5]) | Activity (Brassica juncea [6]) | inhibition of growth at 10 µg/mL (P388 [8]) | inhibition of growth at 0.1 µg/mL (P388 [9]) | Activity (Cucumis sativus [12]) | inhibition of growth at 1 µg/mL (P388 [13]) | Activity (Cucumis sativus [14]) | Activity (Echinochloa frumentacea [15]) | Activity (Cucumis sativus [16]) | Activity (Cucumis sativus [18]) | Activity (Cucumis sativus [20]) | Activity (Echinochloa frumentacea [21]) | further results
1 | CC(=O)OCC1=C2CC[C@@]3(C)CCC[C@@](C)(O)[C@@H]3[C@H]2OC1=O | Active | Active |  |  |  |  |  |  |  |  |  |  |  |  | Activity (Echinochloa frumentacea [3]): Active
2 | C=C1C(=O)O[C@@H]2[C@@H]3[C@](C)(CCC[C@@]3(C)O)CC[C@@H]12 [ARBUSCULIN A] | Active | Active | Active | Active | 101% | 2% | Active | 45% | Active | Active | Active | Active | Active | Active | Activity (Brassica juncea [4]): Active; Activity (Cucumis sativus [7]): Active; Activity (Cucumis sativus [10]): Active; Activity (Brassica juncea [11]): Active; Activity (Brassica juncea [17]): Active; Activity (Echinochloa frumentacea [19]): Active; Activity (Cucumis sativus [22]): Active; Activity (Cucumis sativus [23]): Active
3 | COc1cccc2c1C(=O)c1c(O)c3c(c(O)c1C2=O)C[C@@](O)(C(=O)CO)C[C@@H]3O[C@H]1C[C@H](N)[C@H](O)[C@H](C)O1 [DOXORUBICIN] |  |  |  |  |  | 99% |  | 105% |  |  |  |  |  |  | inhibition of growth at 0.01 µg/mL (P388 [24]): 38%
4 | C[C@]12CCC[C@@](C)(O)[C@@H]1[C@H]1OC(=O)C(CCl)=C1CC2 | Active | Active | Active | Active | 103% | 26% | Active | 65% | Active | Active | Active |  | Active | Active | Activity (Cucumis sativus [7]): Active; Activity (Brassica juncea [25]): Active; Activity (Brassica juncea [11]): Active; Activity (Brassica juncea [26]): Active; Activity (Echinochloa frumentacea [27]): Active; Activity (Cucumis sativus [28]): Active; Activity (Echinochloa frumentacea [29]): Active; Activity (Cucumis sativus [30]): Active
5 | C[C@]12CCC[C@@](C)(O)[C@@H]1[C@H]1OC(=O)C(CO)=C1CC2 |  |  |  |  |  |  |  |  |  |  | Active | Active |  |  | Activity (Echinochloa frumentacea [31]): Active; Activity (Brassica juncea [32]): Active; Activity (Echinochloa frumentacea [33]): Active; Activity (Cucumis sativus [23]): Active
6 | C[C@]12CCC[C@@](C)(O)[C@@H]1[C@H]1OC(=O)C(CBr)=C1CC2 | Active | Active | Active |  | 102% | 3% |  | 44% | Active | Active |  | Active |  |  | Activity (Echinochloa frumentacea [34]): Active; Activity (Brassica juncea [35]): Active
7 | C[C@@H]1C(=O)O[C@H]2C1CC[C@@]1(C)CCC[C@@](C)(O)[C@H]21 (stereo not given in full) | Active | Active | Active | Active |  |  | Active |  | Active | Active | Active |  | Active | Active | Activity (Cucumis sativus [36]): Active; Activity (Brassica juncea [26]): Active; Activity (Echinochloa frumentacea [27]): Active; Activity (Cucumis sativus [28]): Active
